Screening results from PubChem BioAssay.
This is a sample that favours compounds with a hit; in the whole collection about 4.7% have one here.
697 NFkB inh = inhibitors of PMA/ionomycin-induced NF-kB reporter, 697 cells, primary screen, B-cell NF-kB inhibitor project, cell-based, luminescence, uHTS. AID 435022, 2010. inhibition, % at 4 µM. 330,000 compounds, 0.33% hits. 697 B-cell NF-kB luciferase reporter, 16 h; in the data active means inhibition above about 35%
VIM-2 inhibitor = VIM-2 metallo-beta-lactamase inhibitors, primary screen, biochemical, epi-absorbance readout, Pseudomonas aeruginosa enzyme; inhibition, % at 5.6 µM; purified VIM-2, nitrocefin hydrolysis, epi-absorbance fluorescence; 290,000 compounds, 0.89% hits;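 active means inhibition above the mean of all tested compounds plus 3 SD, cutoff set per screening run, cut at about 7.5% in these data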;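 further: red hydrolysis product quenches plate fluorescence so inhibitors raise well fluorescence; 0% = enzyme with DMSO and 100% = DMSO without enzyme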
Mdm2-MdmX inh = inhibitors of human Mdm2-MdmX association, primary screen, cell-based, luminescence, split luciferase, SaOS-2, uHTS. Protein Mdm4 (Homo sapiens) + E3 ubiquitin-protein ligase Mdm2 (Homo sapiens), …. SaOS-2 split-luciferase Mdm2/MdmX complementation. inhibition, % at 8 µM. 330,000 compounds, 3% hits. AID 485346, 2010;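 active means inhibition of at least 50% at 8 µM in the primary screen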
Target sequence (O15151 whole entry, looked up): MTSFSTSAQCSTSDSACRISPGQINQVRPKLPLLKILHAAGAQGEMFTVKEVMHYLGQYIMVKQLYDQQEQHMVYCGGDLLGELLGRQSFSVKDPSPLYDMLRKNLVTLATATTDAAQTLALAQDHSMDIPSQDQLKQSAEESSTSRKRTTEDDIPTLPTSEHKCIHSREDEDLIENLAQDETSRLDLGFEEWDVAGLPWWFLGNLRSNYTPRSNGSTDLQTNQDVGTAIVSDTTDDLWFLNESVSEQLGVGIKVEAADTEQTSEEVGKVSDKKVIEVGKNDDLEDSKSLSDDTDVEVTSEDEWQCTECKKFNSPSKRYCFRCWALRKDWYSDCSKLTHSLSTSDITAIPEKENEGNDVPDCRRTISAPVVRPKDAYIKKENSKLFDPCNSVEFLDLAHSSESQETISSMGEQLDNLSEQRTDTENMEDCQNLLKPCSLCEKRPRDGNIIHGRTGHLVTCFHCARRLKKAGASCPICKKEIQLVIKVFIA
Target sequence (Q00987 whole entry, looked up): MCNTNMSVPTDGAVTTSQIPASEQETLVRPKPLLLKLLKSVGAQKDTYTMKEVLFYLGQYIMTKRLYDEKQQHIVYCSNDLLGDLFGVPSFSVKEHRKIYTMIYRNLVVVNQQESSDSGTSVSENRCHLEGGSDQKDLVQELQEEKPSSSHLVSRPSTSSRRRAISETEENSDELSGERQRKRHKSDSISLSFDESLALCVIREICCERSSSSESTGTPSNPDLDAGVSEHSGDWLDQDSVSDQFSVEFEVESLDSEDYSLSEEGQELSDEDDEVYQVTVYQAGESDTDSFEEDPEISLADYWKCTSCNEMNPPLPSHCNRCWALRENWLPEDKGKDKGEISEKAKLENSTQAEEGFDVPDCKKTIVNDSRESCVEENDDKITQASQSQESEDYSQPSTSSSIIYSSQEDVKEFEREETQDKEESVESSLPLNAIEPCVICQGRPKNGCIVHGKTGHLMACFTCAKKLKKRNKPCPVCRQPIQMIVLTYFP
Jurkat NFkB inh = inhibitors of induced NF-kB luciferase reporter, primary screen, TCR NF-kB activation inhibitor project, cell-based, luminescence, uHTS | Jurkat, PMA/ionomycin-induced NF-kB luciferase reporter | inhibition, % at 4 µM | 330,000 compounds, 0.53% hits | AID 435003, 2010; in the data active means inhibition above about 50%
IMP-1 inh = IMP-1 metallo-beta-lactamase inhibitors, primary screen, biochemical, epi-absorbance readout, Pseudomonas aeruginosa enzyme | purified IMP-1, nitrocefin hydrolysis, epi-absorbance fluorescence | inhibition, % at 5.6 µM | 290,000 compounds, 0.45% hits | AID 1556, 2009;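 active means inhibition above the mean plus 3 SD of all compounds in the same screening run, cut at about 4.5% in these data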;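 further: 0% = IMP-1 with DMSO and 100% = DMSO wells lacking enzyme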
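System: purified IMP-1; amount: IMP-1 0.2 nM before substrate addition; compound: single dose, 5.6 µM; times: 25 °C, 15 min preincubation, 25 min reaction; signal: Epi-absorbance via hydrolysed-nitrocefin quenching of white-plate fluorescence, 480/530 nm, EDTA stop; benchmarks: DMSO with and without IMP-1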
aSyn 5UTR inh = MLPCN primary screen, SNCA 5' untranslated region; alpha-synuclein 5'UTR reporter, inhibitor activity; inhibition, % (tested at 7.5 µM); 300,000 compounds, 0.82% hits; in the data active means inhibition above about 60%; inconclusive means no clear call, values can overlap the other calls;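 further: H4 neuroglioblastoma cells stably carrying SNCA 5'UTR luciferase fusion; 0% = DMSO wells and 100% = positive control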
697 NFkB conf = PMA/ionomycin-induced NF-kB reporter inhibitors, 697 retest, confirmation, B-cell NF-kB inhibitor project, cell-based, luminescence, single concentration; shares compounds with 697 NFkB inh; 697 B-cell NF-kB luciferase, 16 h; inhibition, % at 4 µM; 2,000 compounds, 35% hits; AID 449746, 2010; in the data active means inhibition mostly above about 28%, no sharp cut-off; inactive means mostly below about 22%
Mdm2 MdmX conf = Mdm2-MdmX complex disruptors, retested hits, confirmation, luminescence, single concentration; shares compounds with Mdm2-MdmX inh; Mdm2-MdmX binding, luminescent assay; inhibition, % at 8 µM; 10,000 compounds, 55% hits; AID 489028, 2010; in the data active means inhibition above about 40%
FLuc counter = full-length luciferase signal inhibition, confirmation, counter-screen for Mdm2/MdmX interaction inhibitor project, cell-based, single concentration, SaOS-2 | shares compounds with Mdm2-MdmX inh | SaOS-2 full-length luciferase counterscreen, luminescence | inhibition, % at 8 µM | 6,200 compounds, 77% hits | AID 504607, 2011;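 active means mean inhibition at 8 µM reaching about 37%, which flags the compound as non-specific, limit read from the data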;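 further: p53-null SaOS-2 cells with luciferase driven by a doxycycline-inducible promoter; compound on cells about two nights before reading with doxycycline added after day one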
Active calls of the source: *; i = inactive; ? = inconclusive; / = not tested or not shown; + = active, no number.

SMILES | 697 NFkB inh | VIM-2 inhibitor | Mdm2-MdmX inh | Jurkat NFkB inh | IMP-1 inh | aSyn 5UTR inh | 697 NFkB conf | Mdm2 MdmX conf | FLuc counter
Cc1cccc(NC2=C/C(=N/S(=O)(=O)c3cccs3)c3ccccc3C2=O)c1 | / | 1 | / | / | -1 | / | / | / | /
CC1=CC(C)(C)Nc2ccc(OC(=O)C(C)N3C(=O)c4ccccc4C3=O)cc21 (configuration not stated) | 67* | 3 | 56* | 5 | -1 | 19 | 55* | 22 | /
COc1ccc(NC(=O)C2CCN(c3cc(-c4ccccc4)nc4ncnn34)CC2)cc1OC | 40* | 0 | 54* | 24 | -3 | / | 8 | 36 | 60*
C(=N\Nc1nc2ccccc2s1)/c1cccs1 | -327 | -3 | -165 | -137 | -4 | -212 | -304 | / | /
COCCNC(=O)c1cnn2c(C(F)F)cc(-c3ccc(C)cc3)nc12 | 0 | 4 | 12 | -1 | -1 | -1 | / | / | /
O=C(CN1C(=O)c2ccccc2S1(=O)=O)c1ccc(OC(F)F)cc1 | 40* | 1 | 50* | 17 | 1 | 86* | 36* | 72* | 76*
Oc1ccccc1-c1cc(-c2ccc3c(c2)OCCO3)n[nH]1 | -433 | -3 | -127 | -138 | -2 | 17 | -453 | / | /
CC(C)c1ccc(/C=c2\sc3nc(-c4ccncc4)nn3c2=O)cc1 | -8 | -1 | 14 | -3 | -4 | -16 | / | / | /
Cc1ccc(COc2ccc(/C=N/NC(=O)c3nnn(-c4nonc4N)c3COc3ccc(F)cc3)cc2)cc1 | -15 | -1 | 41 | -92 | -3 | -50 | / | / | /
COc1ccccc1OCCC(=O)OCC(=O)NCc1ccc(F)cc1 | 14 | / | -4 | 9 | / | / | / | / | /
CCn1c(SCc2ccc([N+](=O)[O-])cc2)nnc1C(C)NC(=O)c1ccc(C)cc1 (configuration not stated) | 3 | 0 | 13 | 9 | -3 | 4 | / | / | /
CCOC(=O)C1=C(CNC(C)(C)CC(C)(C)C)NC(=O)NC1c1cccc([N+](=O)[O-])c1 (configuration not stated) | 2 | -3 | 17 | 5 | -7 | -4 | / | / | /
CN(C)CCN=Cc1c(O)n(Cc2ccccc2)c(=O)c2ccccc12 | -22 | -1 | 9 | -13 | -3 | 9 | / | / | /
COCc1cc(=O)[nH]c(Cc2c(Cl)cccc2Cl)n1 | 20 | -2 | 15 | -2 | -3 | -15 | / | / | /
Cc1nn(-c2ccccc2)c2sc(-c3nnc(SCC(=O)O)o3)cc12 | 20 | 2 | 20 | 0 | -3 | -4 | / | / | /
COc1cc(-c2nc3ccc4ccccc4c3c3c2CCC3)cc(OC)c1O | 1 | -3 | 40 | 3 | -3 | 32 | / | / | /
Cc1ccc(NC(=O)CN(C)C(=O)Cc2ccc(Cl)c(Cl)c2)cc1 | 7 | 0 | 1 | 14 | -1 | -21 | / | / | /
Cn1nc(C(=O)NCCN2CCOCC2)c2ccccc2c1=O | 12 | -5 | -2 | 0 | -1 | 22 | / | / | /
Oc1[nH]c2ccccc2c1N=Nc1nc(Nc2ccccc2)nc(N2CCOCC2)n1 | 53* | -1 | 80* | -2 | -3 | -2 | 52* | 81* | 59*
COc1cc(OC)c2c(-c3cccc(-c4ccc(N(C)C)cc4)c3)cc(=O)oc2c1 | -303 | / | 67* | / | / | / | -105 | 56* | 103*
Cc1ccc(OCCn2cc(C(=S)N3CCCC3)c3ccccc32)cc1C | i | -5 | 96* | -58 | -3 | -38 | 7 | 91* | 54*
CCc1ccccc1Nc1nc(N)nc(COC(=O)c2cccn2C)n1 | -324 | -2 | 54* | -93 | -5 | -34 | -118 | 62* | 196*
O=c1cc(N2CCN(c3cccc(Cl)c3)CC2)[nH]c(=O)n1C1CCCCC1 | 43* | -4 | 84* | 47 | -1 | 10 | 29 | 72* | 40*
Cc1ccc(/C=C2\SC(=S)N(CCCC(=O)Nc3ccccn3)C2=O)cc1 | 81* | 0 | 69* | 5 | 0 | 107* | 96* | 68* | 52*
Cn1c(CCN2CCCCC2)nc2cc(NC(=O)COc3ccc(Cl)cc3)ccc21 | -12 | -3 | 45 | -6 | 0 | 0 | / | / | /
SMILES | 697 NFkB inh | VIM-2 inhibitor | Mdm2-MdmX inh | Jurkat NFkB inh | IMP-1 inh | aSyn 5UTR inh | 697 NFkB conf | Mdm2 MdmX conf | FLuc counter
Nc1ccc(Cc2nc3cc4ccccc4cc3[nH]2)cc1 | i | -1 | 69* | -83 | -2 | -55 | -344 | 34 | 70*
O=C(NCC1CCCO1)c1ccc2c(=O)n(-c3ccccc3)c(=S)[nH]c2c1 (configuration not stated) | 13 | 0 | -7 | 8 | 4 | 25 | / | / | /
O=C1c2ccccc2C(=O)C1c1nccc2ccccc12 | -321 | 0 | 67* | -43 | -2 | 99* | -271 | 10 | /
O=C(CCCN1C(=O)S/C(=C\C=C\c2ccccc2)C1=O)Nc1ccc(O)cc1 | 40* | 0 | 53* | -32 | -2 | -126 | 32* | -1 | /
COC(=O)Nc1nc2ccc(C(=O)c3cccs3)cc2[nH]1 | i | / | 53* | 45 | / | 53 | -107 | 57* | 126*
CC1CCc2nc(NC(=O)C3COc4ccccc4O3)sc2C1 (configuration not stated) | -300 | -5 | 52* | -89 | -3 | 63* | -334 | 77* | +
CCC(=O)N1c2ccccc2C(N(C(C)=O)c2ccccc2)CC1C (configuration not stated) | 37* | 0 | 54* | 12 | -1 | 1 | 45* | 24 | /
CC1=CC(C)(C)Nc2ccc(OC(=O)c3ccco3)cc21 | 79* | 0 | 72* | 14 | -3 | 13 | 38* | 22 | /
O=C(N/N=C(\CC(=O)c1cccs1)C(F)(F)F)c1ccncc1 | -271 | -3 | 66* | 7 | -3 | 2 | -7 | 18 | /
CCCc1cc(=O)[nH]c(SCC(=O)Nc2c(C)n(C)n(-c3ccccc3)c2=O)n1 | 16 | / | 17 | 10 | / | / | / | / | /
